Measured values as given in ChEMBL document CHEMBL1177657, “Design and synthesis of novel hydroxyalkylaminomethylchromones for their IL-5 inhibitory activity” (Bioorg Med Chem, 2010).
Where “and” joins values, the source holds several entries; their conditions need not be identical. Equal values may be shown once.

Assays:
Type in all cases: cell-based
Interleukin-5 = biological target: T1, Interleukin-5 (Mus musculus, UniProt P04401); test: Inhibition of interleukin-5 in mouse Y16 cells
T1 sequence (P04401 whole entry): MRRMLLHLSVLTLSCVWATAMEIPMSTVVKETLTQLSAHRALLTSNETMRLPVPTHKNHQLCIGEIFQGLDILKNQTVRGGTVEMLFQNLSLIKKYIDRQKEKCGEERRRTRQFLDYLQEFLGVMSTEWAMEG
Outline: (§1)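 IL-5-dependent mouse pro-B Y16 cells were incubated with 3 units/mL mIL-5 for 48 h, with or without test sample. Cell metabolism was then read with the tetrazolium salt WST-1 as an index of proliferation.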

[1] = biological target: T2, Interleukin-5 (Mus musculus) (UniProt P04401); test: Inhibition of interleukin-5 in mouse Y16 cells at 30 uM; outline: as §1
T2 sequence (whole entry): T1 sequence (P04401 whole entry)

[2] = biological target: T2, Interleukin-5 (Mus musculus); test: Inhibition of interleukin-5 in mouse Y16 cells at 50 uM; outline: as §1

| Structure (SMILES) | IC50 (Interleukin-5) | inhibition [1] [%] | inhibition [2] [%] |
| --- | --- | --- | --- |
| CC(C)(C)C(CO)NCc1coc2cccc(OCC3CCCCC3)c2c1=O (centres undefined) | 26.2 µM | 65 |  |
| O=c1c(CNc2ccccc2)coc2cccc(OCC3CCCCC3)c12 | > 50 µM | 14 |  |
| O=c1c(CNCc2ccc(O)cc2)coc2cccc(OCC3CCCCC3)c12 | 28.5 µM | 50 |  |
| O=c1c(CNC(CO)CC2CCCCC2)coc2cccc(OCC3CCCCC3)c12 (centres undefined) | 17.3 µM | 93 |  |
| O=c1c(CNc2ccc(O)cc2)coc2cccc(OCC3CCCCC3)c12 | 27.3 µM | 57 |  |
| O=c1c(-c2ccc(O[C@@H]3O[C@H](CO)[C@@H](O)[C@H](O)[C@H]3O)cc2)coc2cc(O)cc(O)c12 [SOPHORICOSIDE] | 1.4 µM and 10.6 µM |  | 79.1 |
| CC(C)(CO)NCc1coc2cccc(OCC3CCCCC3)c2c1=O | 26.4 µM | 63 |  |
| O=c1c(CNCCO)coc2cccc(OCC3CCCCC3)c12 | > 50 µM | 13 |  |
| O=c1c(CNC(CCO)c2ccccc2)coc2cccc(OCC3CCCCC3)c12 (centres undefined) | > 50 µM | 30 |  |
| O=c1c(CNC(CO)c2ccccc2)coc2cccc(OCC3CCCCC3)c12 (centres undefined) | 18.5 µM | 88 |  |
| O=c1c(CNCCCCCO)coc2cccc(OCC3CCCCC3)c12 | > 50 µM | 20 |  |
| COc1ccc(NCc2coc3cccc(OCC4CCCCC4)c3c2=O)cc1 | > 50 µM | 31 |  |
| COc1ccc(CNCc2coc3cccc(OCC4CCCCC4)c3c2=O)cc1 | > 30 µM | 43 |  |
| O=c1c(CNCc2ccccc2)coc2cccc(OCC3CCCCC3)c12 | > 50 µM | 32 |  |
| CCCC(CO)NCc1coc2cccc(OCC3CCCCC3)c2c1=O (centres undefined) | > 50 µM | 13 |  |
| O=c1c(CNC(CO)Cc2ccccc2)coc2cccc(OCC3CCCCC3)c12 (centres undefined) | 25.7 µM | 72 |  |
| O=c1c(CNCCCO)coc2cccc(OCC3CCCCC3)c12 | > 50 µM | 15 |  |
